Results from different studies.
Observed: cell growth or viability

Cl.O[C@]12C=C(c3nccc4c3[nH]c3ccccc34)[C@@H]3CCN(CCCC/C=C\CC1)C[C@@]31C[C@@H]3/C=C\CCCCN3[C@H]12
IC50 (BT-549; neutral red; 48 h): 0.88 µg/mL

C[C@H]1O[C@H](Oc2c(-c3ccc(O)c(O)c3)oc3cc(O)cc(O)c3c2=O)[C@@H](O)[C@@H](O)[C@@H]1O
IC50 (SW780; ATP luminescence; 72 h): 190 µM

COCCOCOc1cc(OCc2ccc(Br)cc2)c(C(=O)/C=C/c2ccc(C(=O)O)cc2)cc1C12CC3CC(CC(C3)C1)C2
IC50 (Jurkat; ATP luminescence; 24 h): 0.84 µM

COc1c2c(cc3c1OCO3)[C@]13C=C[C@H](OC)C[C@@H]1[N@](C2)C[C@H]3OC(=O)c1ccoc1
IC50 (MOLT-4; WST-1): > 10 µM

COc1cccc2c1C(=O)c1c(O)c3c(c(O)c1C2=O)C[C@@](O)(C(=O)CO)C[C@@H]3O[C@H]1C[C@H](N)[C@H](O)[C@H](C)O1
IC50 (BT-549; 48 h): 1.5 µg/mL

N.N.[Cl][Pt][Cl]
IC50 (PLC; 48 h): 47.2 µM

COc1c2c(cc3c1OCO3)[C@]13C=C[C@H](OC)C[C@@H]1[N@](C2)C[C@H]3OC(=O)c1ccco1
IC50 (MOLT-4; WST-1): > 10 µM

N.N.[Cl][Pt][Cl]
IC50 (MIA PaCa-2; resazurin; 72 h): 5.9 µM

CC1=C2C[C@H]3[C@@H](CC=C4C[C@@H](O)CC[C@@]43C)[C@@H]2CC[C@]12O[C@@H]1C[C@H](C)CN[C@H]1[C@H]2C
IC50 (MIA PaCa-2; MTS; 96 h): 17.1 µM

COCCOCOc1cc(O)c(-c2cc(-c3ccc(C(=O)O)cc3)n(C)n2)cc1C12CC3CC(CC(C3)C1)C2
IC50 (Jurkat; ATP luminescence; 24 h): 4.73 µM
